pIC50: −log10 of the molar value. Read-outs that look alike come from different tables or passages of the source.

One assay has as its target T1, aromatase (CYP19) (Homo sapiens, UniProt P11511).
T1 sequence (P11511 1-503): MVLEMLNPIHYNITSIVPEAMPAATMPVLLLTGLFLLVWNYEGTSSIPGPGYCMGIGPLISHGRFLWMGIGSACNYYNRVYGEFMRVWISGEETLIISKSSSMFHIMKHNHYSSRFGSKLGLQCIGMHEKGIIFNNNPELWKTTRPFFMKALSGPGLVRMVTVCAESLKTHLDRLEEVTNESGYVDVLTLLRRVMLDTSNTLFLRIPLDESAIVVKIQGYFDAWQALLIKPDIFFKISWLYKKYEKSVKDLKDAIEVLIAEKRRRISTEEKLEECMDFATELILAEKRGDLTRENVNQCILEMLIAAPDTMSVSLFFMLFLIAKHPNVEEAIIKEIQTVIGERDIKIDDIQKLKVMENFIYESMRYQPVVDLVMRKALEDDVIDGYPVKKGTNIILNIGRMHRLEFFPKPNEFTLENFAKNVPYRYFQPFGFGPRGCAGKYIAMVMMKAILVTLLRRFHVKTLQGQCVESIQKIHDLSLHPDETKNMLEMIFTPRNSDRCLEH
The experiment in a line: Aromatase assay. The assay is classed as biochemical. Conditions: for inhibition at 50 µM: read-out: Aromatase % inhib., 50 μM; for inhibition at 50 µM / Aromatase % inhib.: vs vehicle-treated controls; for Aromatase % inhib.: 50 μM.

The subject of assay [1] is Human embryonic kidney cells 293. Briefly: Cell survival in the NFκB assay. It is filed as cell-based. Conditions: for viability at 50 µM: Homo sapiens, HEK293, 6 h, read-out: NFκB % surv.; for NFκB % surv.: 50 μM, 293 cells.
For the next assay, the system named is RAW 264.7 cells. The experiment in a line: Cell survival in the nitrite assay. It is filed as cell-based, murine. Conditions: for viability at 50 µM: Mus musculus, RAW264.7, 20 h, read-out: Nitrite assay % surv.; for Nitrite assay % surv.: 50 μM, RAW 264.7 cells. A digest of the protocol: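 RAW 264.7 cells held 24 h at 37°C, 5% CO2, then given serially diluted test compound for 15 min. LPS (1 μg/mL) or no LPS added for a further 20 h. Viability assessed by SRB protein staining under the same conditions as the nitrite assay, as % survival versus vehicle-treated controls.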

The subject of assay [2] is Hepa 1c1c7 murine hepatoma cells. Briefly: Cell survival in the QR1 assay. It is filed as cell-based. Conditions: for viability at 50 µM: Mus musculus, Hepa-1c1c7, read-out: QR1 % surv.; for QR1 % surv.: 50 μM, cell survival in comparison with vehicle-treated controls.
Assay [3] relates to TNF-α-induced NFκB activity. The experiment in a line: NFκB luciferase assay. The assay is classed as cell-based, human. The following applies: for inhibition at 50 µM: HEK293, read-out: NFκB % inhib.; for NFκB % inhib.: 50 μM. A digest of the protocol: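 HEK293 line carrying a chromosomally integrated luciferase reporter driven by the NFκB response element. Cells incubated 6 h with TNFα plus test compound, then luciferase activity read. Inhibition expressed as % relative to TNFα-treated control. IC50 from dose-response of five serial dilutions, mean of two experiments.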

The next assay concerns MCF7 breast cancer cells. Briefly: SRB assay: MCF7 cell proliferation. It is filed as cell-based. Conditions: for viability at 50 µM: Homo sapiens, MCF7, 72 h, read-out: SRB assay % surv.; for SRB assay % surv.: MCF7 cells, 72 h. The gist of the method: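 MCF7 cells (1 × 10^4 per well) plated with test compound, 72 h at 37°C, 5% CO2. Fixed in 10% TCA for 30 min, stained with 0.4% SRB in 1% acetic acid for 30 min, then washed with 1% acetic acid. Bound dye dissolved in 10 mM Tris (pH 10.0) and A515 read. Survival given as % of vehicle-treated controls.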
(In general: In SRB staining, fixed cells bind dye roughly in proportion to their protein.)

For assay [4], the system named is quinone reductase 1 (QR1). Briefly: QR1 induction in cell culture. It is filed as cell-based, murine. Conditions: 50 μM; Hepa 1c1c7 cells. The gist of the method:
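Hepa 1c1c7 murine hepatoma cells. QR1 measured by NADPH-dependent, menadiol-mediated reduction of MTT to blue formazan, with protein determined by crystal violet staining of identical plates. Specific activity given as nmol formazan/mg protein/min. IR is the ratio of treated to DMSO-control specific activity. CD (concentration doubling activity) derived by dose-response for IR >2.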

The test system of assay [5] is nitric oxide (NO) production in LPS-stimulated RAW 264.7 murine macrophage cells. The experiment in a line: Nitrite assay: NO production in LPS-stimulated RAW 264.7 cells. The assay is classed as cell-based.
Assay [6] has as its system various human cancer cell lines. The following applies: natural callophycin A; cited from earlier work.

One may read the pIC50 as −log10 of the IC50, conventionally taken in molar units. With `COC(=O)[C@@H]1Cc2c([nH]c3ccccc23)CN1C(=O)OCC(C)C` [Compound 3b, (S)-2-Isobutyl 3-methyl 3,4-dihydro-1H-pyrido[3,4-b]indole-2,3(9H)-dicarboxylate], the negative logarithm of the IC50 (pIC50) is 4.19 at aromatase (CYP19) and 4.79 in assay [3] (Homo sapiens, HEK293, read-out: NFκB IC50). For the same molecule, the figures for the inhibition at 50 µM (on aromatase (CYP19); in assay [3] (Homo sapiens)) were 41.5% and 59.8%, respectively. Besides, the viability at 50 µM in assay [1] worked out at 95.6%; in the assay on RAW 264.7 cells, 105%; in assay [2] it was 88.3%; in the assay with MCF7 breast cancer cells it was 76.7%. The “QR1 IR (induction ratio)” value in assay [4] stood at 1.7.

As to `O=C(O)[C@H]1Cc2c([nH]c3ccccc23)CN1` [Compound 1b, 1,2,3,4-tetrahydro-β-carboline-3-carboxylic acid], the inhibition at 50 µM in assay [3] (Homo sapiens) is -72.5%.

Turning to “(R)-2-(Isobutoxycarbonyl)-2,3,4,9-tetrahydro-1H-pyrido[3,4-b]indole-3-carboxylic acid [Compound 7d]”, the Aromatase % inhib. at aromatase (CYP19) was determined as 36.3%. In addition, the NFκB % surv. in [1] worked out at 264.3%. Further, the “Nitrite assay % surv.” value in the assay with RAW 264.7 cells was found to be 134.4%. Also, the “Nitrite assay % inhib.” value in assay [5] (50 μM) is on record as 1.5%. In assay [2], this molecule returned a QR1 % surv. of 87.5%. The molecule also returned an NFκB % inhib. in assay [3] (TNFα-treated 293 cells) of 46.1%. Further, the “SRB assay % surv.” value in the assay with MCF7 breast cancer cells (50 μM) was 97.4%. In [4], the “QR1 IR (induction ratio)” value is given as 1.5.

On to `COC(=O)[C@@H]1Cc2c([nH]c3ccccc23)CN1C(=O)NC(C)C` [Compound 6b, (S)-Methyl 2-(isopropylcarbamoyl)-2,3,4,9-tetrahydro-1H-pyrido[3,4-b]indole-3-carboxylate], for which the inhibition at 50 µM at aromatase (CYP19) is > 50%.

Turning to `C=CCOC(=O)N1Cc2[nH]c3ccccc3c2C[C@H]1C(=O)OC` [Compound 3a, (S)-2-Allyl 3-methyl 3,4-dihydro-1H-pyrido[3,4-b]indole-2,3(9H)-dicarboxylate], at aromatase (CYP19), the inhibition at 50 µM was > 50%.

For `O=C(O)C1Cc2c([nH]c3ccccc23)CN1Cc1ccc(O)cc1` (stereo not shown) [callophycin A, Callophycin A], the “inhibition of MCF7 cell proliferation (in words)” value in the assay with MCF7 breast cancer cells (50 μM) is given as “didn’t show the inhibitory activity”. For the same molecule, the antiproliferative effects result in assay [6] was “low micromolar concentrations”.

In the case of `O=C(O)[C@@H]1Cc2c([nH]c3ccccc23)CN1Cc1ccc(O)cc1` [Compound 12a, (S)-Callophycin A], at aromatase (CYP19), the inhibition at 50 µM is > 50%.

With “(R)-2-Isobutyl 3-methyl 3,4-dihydro-1H-pyrido[3,4-b]indole-2,3(9H)-dicarboxylate [Compound 3d]”, at aromatase (CYP19), the Aromatase % inhib. worked out at 31.7%. The molecule also yielded an NFκB % surv. in [1] of 112.3%. The “Nitrite assay % surv.” value in the assay with RAW 264.7 cells turned out to be 92.6%. For the same molecule, the pIC50 in assay [5] (read-out: Nitrite assay IC50) was 5.55; in assay [3] (read-out: NFκB IC50, TNFα-treated 293 cells) it was 5.32. Also, in assay [2], the QR1 % surv. was determined as 78.8%. In assay [3] (TNFα-treated 293 cells), this molecule had an NFκB % inhib. of 91.6%. Also, the “SRB assay % surv.” value in the assay on MCF7 breast cancer cells (50 μM) was determined as 72.0%. Also, the “QR1 IR (induction ratio)” value in assay [4] is recorded as 1.1.

In the case of `CC(C)COC(=O)N1Cc2[nH]c3ccccc3c2C[C@H]1C(=O)O` [Compound 7b, (S)-2-(Isobutoxycarbonyl)-2,3,4,9-tetrahydro-1H-pyrido[3,4-b]indole-3-carboxylic acid], at aromatase (CYP19), the negative logarithm of the IC50 (pIC50) was 4.14. Also, the figures for the inhibition at 50 µM (at aromatase (CYP19); in assay [3] (Homo sapiens)) were 40% and 42.6%, respectively. Moreover, the viability at 50 µM in [1] turned out to be 138%; in the assay on RAW 264.7 cells it was 137%; in [2], 94.2%; in the assay on MCF7 breast cancer cells it was 105%. Besides, the “QR1 IR (induction ratio)” value in assay [4] was determined as 1.8.
